In ChEMBL document CHEMBL4330069, “Boosting the efficacy of anti-MRSA β-lactam antibiotics via an easily accessible, non-cytotoxic and orally bioavailable FtsZ inhibitor” (Eur J Med Chem, 2019):
Values after ≈ are worked out from the molar mass of the structure shown.

Legend:
Type in all cases: functional
[1] = tested on: Staphylococcus aureus; assay: Synergistic antibacterial activity against multidrug-resistant Staphylococcus aureus isolate 1344 assessed as fractional Inhibitory concentration index in presence of cefuroxime by broth microdilution assay
Method in brief: (§1)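 CLSI broth microdilution run on clinical MRSA isolates with each β-lactam alone, the test agent alone, and the two combined; agents dissolved in DMSO. Growth inhibition was read by eye. FIC index = FIC(compound) + FIC(β-lactam), where each FIC is the MIC in combination divided by the MIC alone. An index ≤0.5 was taken as synergy.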

[2] = tested on: Staphylococcus aureus; assay: Synergistic antibacterial activity against multidrug-resistant Staphylococcus aureus isolate 1449 in presence of cefuroxime by broth microdilution assay
Method in brief: (§2)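 Clinical MRSA isolate panel; compound and β-lactam tested alone and in combination by CLSI broth microdilution, compounds dissolved in DMSO, growth inhibition scored by eye, run in duplicate. FIC index = FIC(compound) + FIC(drug), each the MIC in combination divided by the MIC alone; an index ≤ 0.5 was called synergy.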

[3] = tested on: Staphylococcus aureus; assay: Synergistic antibacterial activity against multidrug-resistant Staphylococcus aureus isolate 774 in presence of cefuroxime by broth microdilution assay
[4] = tested on: Staphylococcus aureus; assay: Synergistic antibacterial activity against multidrug-resistant Staphylococcus aureus isolate 1136 assessed as fractional Inhibitory concentration index in presence of cefuroxime by broth microdilution assay; method in brief: as §1
[5] = tested on: Staphylococcus aureus; assay: Synergistic antibacterial activity against multidrug-resistant Staphylococcus aureus isolate 85 in presence of methicillin by broth microdilution assay
[6] = tested on: Staphylococcus aureus; assay: Antibacterial activity against multidrug-resistant Staphylococcus aureus isolate 3589 by broth microdilution assay
Method in brief: (§3)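 Broth microdilution MIC per CLSI guidelines against clinical MRSA isolates, for β-lactams and test compound alone and in combination. Compounds were dissolved in DMSO. Growth was read by eye, in duplicate. FIC index = FIC(compound) + FIC(drug); synergy defined as FIC index ≤0.5.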

[7] = tested on: Staphylococcus aureus; assay: Synergistic antibacterial activity against multidrug-resistant Staphylococcus aureus isolate 231 in presence of methicillin by broth microdilution assay; method in brief: as §2
[8] = tested on: Staphylococcus aureus; assay: Synergistic antibacterial activity against multidrug-resistant Staphylococcus aureus isolate 2490 assessed as fractional Inhibitory concentration index in presence of amoxicillin by broth microdilution assay; method in brief: as §1
[9] = tested on: Staphylococcus aureus; assay: Synergistic antibacterial activity against multidrug-resistant Staphylococcus aureus isolate 3589 in presence of meropenem by broth microdilution assay
[10] = tested on: Staphylococcus aureus; assay: Synergistic antibacterial activity against multidrug-resistant Staphylococcus aureus isolate 200 in presence of methicillin by broth microdilution assay; method in brief: as §2
[11] = tested on: Staphylococcus aureus; assay: Synergistic antibacterial activity against multidrug-resistant Staphylococcus aureus isolate 1749 assessed as fractional Inhibitory concentration index in presence of amoxicillin by broth microdilution assay; method in brief: as §1
[12] = tested on: Staphylococcus aureus; assay: Synergistic antibacterial activity against multidrug-resistant Staphylococcus aureus isolate 200 assessed as fractional Inhibitory concentration index in presence of cloxacillin by broth microdilution assay; method in brief: as §1
[13] = tested on: Staphylococcus aureus; assay: Synergistic antibacterial activity against multidrug-resistant Staphylococcus aureus isolate 1344 in presence of cloxacillin by broth microdilution assay; method in brief: as §2
[14] = tested on: Staphylococcus aureus; assay: Synergistic antibacterial activity against multidrug-resistant Staphylococcus aureus isolate 3267 in presence of cloxacillin by broth microdilution assay
Method in brief: (§4)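 CLSI broth microdilution on clinical MRSA isolates. MICs were measured for the β-lactam alone, the test agent alone and the two combined. Compounds were dissolved in DMSO, and growth inhibition was scored by eye. FIC index is the sum, over both agents, of MIC in combination divided by MIC alone. An FIC index ≤0.5 was taken as synergy.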

[15] = tested on: Staphylococcus aureus; assay: Synergistic antibacterial activity against multidrug-resistant Staphylococcus aureus isolate 1136 assessed as fractional Inhibitory concentration index in presence of amoxicillin by broth microdilution assay; method in brief: as §1
[16] = tested on: Staphylococcus aureus; assay: Synergistic antibacterial activity against multidrug-resistant Staphylococcus aureus isolate 3267 assessed as fractional Inhibitory concentration index in presence of cefuroxime by broth microdilution assay
[17] = tested on: Staphylococcus aureus; assay: Synergistic antibacterial activity against multidrug-resistant Staphylococcus aureus isolate 2728 in presence of meropenem by broth microdilution assay; method in brief: as §4
[18] = tested on: Staphylococcus aureus; assay: Synergistic antibacterial activity against multidrug-resistant Staphylococcus aureus isolate 2901 in presence of amoxicillin by broth microdilution assay; method in brief: as §4
[19] = tested on: Staphylococcus aureus; assay: Synergistic antibacterial activity against multidrug-resistant Staphylococcus aureus isolate 2728 assessed as fractional Inhibitory concentration index in presence of amoxicillin by broth microdilution assay
[20] = tested on: Staphylococcus aureus; assay: Synergistic antibacterial activity against multidrug-resistant Staphylococcus aureus isolate 3580 assessed as fractional Inhibitory concentration index in presence of methicillin by broth microdilution assay
[21] = tested on: Staphylococcus aureus; assay: Synergistic antibacterial activity against multidrug-resistant Staphylococcus aureus isolate 2973 assessed as fractional Inhibitory concentration index in presence of cefuroxime by broth microdilution assay
[22] = tested on: Staphylococcus aureus; assay: Synergistic antibacterial activity against multidrug-resistant Staphylococcus aureus isolate 358 in presence of methicillin by broth microdilution assay
[23] = tested on: Staphylococcus aureus; assay: Synergistic antibacterial activity against multidrug-resistant Staphylococcus aureus isolate 358 in presence of amoxicillin by broth microdilution assay
[24] = tested on: Staphylococcus aureus; assay: Synergistic antibacterial activity against multidrug-resistant Staphylococcus aureus isolate 2224 assessed as fractional Inhibitory concentration index in presence of cefuroxime by broth microdilution assay; method in brief: as §1
[25] = tested on: Staphylococcus aureus; assay: Synergistic antibacterial activity against multidrug-resistant Staphylococcus aureus isolate 3267 assessed as fractional Inhibitory concentration index in presence of meropenem by broth microdilution assay
[26] = tested on: Staphylococcus aureus; assay: Antibacterial activity against multidrug-resistant Staphylococcus aureus isolate 2895 by broth microdilution assay; method in brief: as §3
[27] = tested on: Staphylococcus aureus; assay: Synergistic antibacterial activity against multidrug-resistant Staphylococcus aureus isolate 2224 in presence of methicillin by broth microdilution assay; method in brief: as §2
[28] = tested on: Staphylococcus aureus; assay: Antibacterial activity against multidrug-resistant Staphylococcus aureus isolate 3411 by broth microdilution assay; method in brief: as §3
[29] = tested on: Staphylococcus aureus; assay: Synergistic antibacterial activity against multidrug-resistant Staphylococcus aureus isolate 2919 assessed as fractional Inhibitory concentration index in presence of meropenem by broth microdilution assay
[30] = tested on: Staphylococcus aureus; assay: Synergistic antibacterial activity against multidrug-resistant Staphylococcus aureus isolate 774 in presence of methicillin by broth microdilution assay
[31] = tested on: Staphylococcus aureus; assay: Synergistic antibacterial activity against multidrug-resistant Staphylococcus aureus isolate 231 in presence of cloxacillin by broth microdilution assay; method in brief: as §2
[32] = tested on: Staphylococcus aureus; assay: Synergistic antibacterial activity against multidrug-resistant Staphylococcus aureus isolate 774 in presence of amoxicillin by broth microdilution assay
[33] = tested on: Staphylococcus aureus; assay: Synergistic antibacterial activity against multidrug-resistant Staphylococcus aureus isolate 757 assessed as fractional Inhibitory concentration index in presence of meropenem by broth microdilution assay
[34] = tested on: Staphylococcus aureus; assay: Synergistic antibacterial activity against multidrug-resistant Staphylococcus aureus isolate 3589 in presence of cefuroxime by broth microdilution assay
[35] = tested on: Staphylococcus aureus; assay: Synergistic antibacterial activity against multidrug-resistant Staphylococcus aureus isolate 3332 in presence of meropenem by broth microdilution assay; method in brief: as §4
[36] = tested on: Staphylococcus aureus; assay: Synergistic antibacterial activity against multidrug-resistant Staphylococcus aureus isolate 2895 assessed as fractional Inhibitory concentration index in presence of cefuroxime by broth microdilution assay
[37] = tested on: Staphylococcus aureus; assay: Synergistic antibacterial activity against multidrug-resistant Staphylococcus aureus isolate 757 assessed as fractional Inhibitory concentration index in presence of cefuroxime by broth microdilution assay
[38] = tested on: Staphylococcus aureus; assay: Synergistic antibacterial activity against multidrug-resistant Staphylococcus aureus isolate 2973 assessed as fractional Inhibitory concentration index in presence of methicillin by broth microdilution assay
[39] = tested on: Staphylococcus aureus; assay: Antibacterial activity against multidrug-resistant Staphylococcus aureus isolate 231 by broth microdilution assay; method in brief: as §3

CCCCCCCCCNc1ccc(F)c(C(N)=O)c1F
fractional inhibitory concentration index (FICI) [1]: 0.3 | MIC [2]: 2 µg/mL | MIC [3]: 2 µg/mL | fractional inhibitory concentration index (FICI) [4]: 0.1 | MIC [5]: 4 µg/mL | MIC [6]: 8 µg/mL (≈ 26.8 µM) | MIC [7]: 4 µg/mL | fractional inhibitory concentration index (FICI) [8]: 0.6 | MIC [9]: 4 µg/mL | MIC [10]: 4 µg/mL | fractional inhibitory concentration index (FICI) [11]: 1 | fractional inhibitory concentration index (FICI) [12]: 1 | MIC [13]: 1 µg/mL | MIC [14]: 1 µg/mL | fractional inhibitory concentration index (FICI) [15]: 1 | fractional inhibitory concentration index (FICI) [16]: 0 | MIC [17]: 4 µg/mL | MIC [18]: 16 µg/mL | fractional inhibitory concentration index (FICI) [19]: 0.1 | fractional inhibitory concentration index (FICI) [20]: 0.2 | fractional inhibitory concentration index (FICI) [21]: 0.5 | MIC [22]: 2 µg/mL | MIC [23]: 4 µg/mL | fractional inhibitory concentration index (FICI) [24]: 0.3 | fractional inhibitory concentration index (FICI) [25]: 4 | MIC [26]: 16 µg/mL (≈ 53.6 µM) | MIC [27]: 2 µg/mL | MIC [28]: 2 µg/mL (≈ 6.7 µM) | fractional inhibitory concentration index (FICI) [29]: 4.3 | MIC [30]: 4 µg/mL | MIC [31]: 2 µg/mL | MIC [32]: 8 µg/mL | fractional inhibitory concentration index (FICI) [33]: 4.1 | MIC [34]: 2 µg/mL | MIC [35]: 4 µg/mL | fractional inhibitory concentration index (FICI) [36]: 0.3 | fractional inhibitory concentration index (FICI) [37]: 0.1 | fractional inhibitory concentration index (FICI) [38]: 0.3 | MIC [39]: 8 µg/mL (≈ 26.8 µM)
